# Compounds with a hit are over-represented: about 2% of the library has one in this group of screens.
# SR-BI DiI-HDL act = activators of SR-BI mediated DiI-HDL uptake, primary screen, ldlA[mSR-BI] CHO cells, DiI fluorescence. 3 h; 100 = double the neutral-control signal. activation, % at 12.5 µM. actives 0.096% (n = 320,000). AID 504775, 2011;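 active means mean replicate activation of at least 60% and every replicate at or above 60%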;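 further: 0% = median plate neutral-control signal and 100% = twice that signal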
#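 Test system: SR-BI-overexpressing, LDLR-lacking CHO cells; Also added: labelled HDL, 10 µg/mL; Measured by: bottom-read cell fluorescence after medium removal, ex 550/em 595 nm; Timing: 3 h uptake period with compound, 37 °C; Buffer or medium: F12, 0.5% BSA, 25 mM HEPES; Doses: single compound concentration, delivered by pin transfer.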
# sPLA2-III inh = human group III sPLA2 inhibitors, primary screen, biochemical, QFRET, BODIPY PC-A2 liposome substrate; Group 3 secretory phospholipase A2 (Homo sapiens), Q9NZ20; QFRET BODIPY PC-A2 liposome hydrolysis, fluorescence; inhibition, % at 12.2 µM; actives 0.56% (n = 370,000); AID 743126, 2013;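 active means inhibition above mean plus 3 SD of compounds lying within the high and low control bounds, cut at about 19% in these data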;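 further: 0% = median of test compound wells and 100% = no enzyme DMSO wells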
# ARNT-TACC3 inh = disruptors of ARNT/TACC3 protein interaction, primary screen, biochemical, AlphaScreen, single concentration | Transforming acidic coiled-coil-containing protein 3 (Homo sapiens), Q9Y6A5 | AlphaScreen His-ARNT PAS-B/GST-TACC3 binding, luminescence; TACC3 fragment carries E629A point mutation | inhibition, % at 9.99 µM | actives 0.66% (n = 390,000);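 active means mean inhibition of replicates at least 50% and at least half of replicates each reaching 50%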;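 further: 0% = complete ARNT plus TACC3 wells and 100% = ARNT alone without TACC3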
# SR-BI HDL uptake = inhibitors of SR-BI mediated HDL lipid uptake, primary screen, ldlA[mSR-BI] cells, fluorescence, single point; inhibition, % at 12.5 µM; actives 0.96% (n = 320,000); Scavenger receptor class B member 1 (Mus musculus), Q61009; ldlA[mSR-BI] CHO cells, DiI-HDL uptake fluorescence, 3 h; AID 488896, 2010;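 active means mean replicate inhibition of at least 70% and a set share of replicates each scoring 70 or more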;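 further: 0% = median of neutral control wells and 100% = median of positive control wells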
# Target sequence (Q61009 whole entry, looked up): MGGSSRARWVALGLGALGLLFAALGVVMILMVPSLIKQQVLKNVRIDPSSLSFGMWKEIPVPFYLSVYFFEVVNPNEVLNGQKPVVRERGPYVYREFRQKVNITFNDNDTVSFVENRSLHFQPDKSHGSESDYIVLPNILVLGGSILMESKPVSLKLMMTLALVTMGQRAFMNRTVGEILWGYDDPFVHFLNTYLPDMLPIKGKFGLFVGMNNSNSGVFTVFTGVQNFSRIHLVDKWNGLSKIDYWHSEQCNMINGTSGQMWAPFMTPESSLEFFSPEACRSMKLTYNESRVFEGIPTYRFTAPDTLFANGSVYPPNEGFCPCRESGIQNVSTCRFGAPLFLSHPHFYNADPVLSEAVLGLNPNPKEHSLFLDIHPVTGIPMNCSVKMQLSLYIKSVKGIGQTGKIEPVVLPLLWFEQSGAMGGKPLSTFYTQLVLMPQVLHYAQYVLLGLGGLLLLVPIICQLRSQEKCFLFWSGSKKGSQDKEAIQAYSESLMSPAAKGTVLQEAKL
# Xi reactivation = activators of inactive X chromosome reactivation, primary screen, imaging, XiGFP fibroblasts, GFP high-content imaging, set 2 | XiGFP mouse fibroblasts, % GFP-positive cells imaging, 3 d; cells co-treated with 5-aza-dC sensitizer; scaled so ellipticine positive control = 100% | activation, % at 7.58 µM | actives 0.055% (n = 360,000);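 active means mean normalized replicate activation at least 10% and every replicate at or above 10%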;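 further: 0% = median of on-plate neutral control wells and 100% = ellipticine 6 µM median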
#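 System: XiGFP fibroblasts, SV40-immortalized. Medium: DMEM plus 5-aza-dC sensitizer. Doses: single point. Timing: 3 d treatment, 15 min room-temperature fixation. Control set: ellipticine 6 µM.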
# NSD2 HMT inh = NSD2 histone methyltransferase inhibitors, primary screen, biochemical, AlphaScreen, single concentration, set 2 | Histone-lysine N-methyltransferase NSD2 (Homo sapiens), O96028 | NSD2 peptide methylation, 120 min | inhibition, % at 12.5 µM | actives 0.54% (n = 310,000); in the data active means inhibition above about 50%
# Alpha artifact = AlphaScreen signal interference with preloaded methylated product, dose response, artefact control for NSD2 inhibitor project, biochemical, cherry-picked samples; shares compounds with NSD2 HMT inh; AlphaScreen artifact counterscreen, preloaded methylated H4 peptide; AC35, µM (series often up to 10 µM), without a hit: top-dose activity change, negative = signal loss; actives 9.4% (n = 1,500); call rule not given here
# An asterisk follows results filed as active; x = not tested or not shown.
SMILES,SR-BI DiI-HDL act,sPLA2-III inh,ARNT-TACC3 inh,SR-BI HDL uptake,Xi reactivation,NSD2 HMT inh,Alpha artifact
Cc1nc2cc(C(=O)NCc3cccnc3)ccc2n1-c1ccc(F)cc1F,17,9,x,-17,0,50*,-3%
CCOc1ccc(NC(=O)c2ccc3c(c2)N(C)CCS3)cc1,x,3,x,x,0,-2,x
COc1ccccc1/C=C(/C(=O)OCC(=O)Nc1ccccc1C(C)C)c1ccccc1,-5,-15,x,5,0,11,x
Cc1c(-c2cccc(Cl)c2)nc2ccccc2c1C(=O)OC/C(O)=C(\C#N)c1nc2ccccc2[nH]1,-6,-2,18,6,0,56*,-9%
COCCN(C(=O)CCC(=O)Nc1cc(C)on1)C(C(=O)NC(C)(C)C)c1ccccc1Cl (configuration not stated),3,-2,x,-3,0,140*,-6%
N=C1N(c2ccccc2)C(=S)C(=Nc2ccccc2)N1c1ccccc1,-24,10,-3,24,0,0,x
Nn1cnnc1N/N=C\c1ccc(-c2ccccc2[N+](=O)[O-])o1,8,-3,34,-8,0,98*,-5%
CC1CCCCN1C(=O)CCNC(=O)Cn1cnc2ccccc2c1=O (configuration not stated),23,2,-1,-23,0,94*,1%
COc1cc(/C=C(/C#N)c2ccccc2)ccc1Oc1ccc([N+](=O)[O-])cn1,-44,-3,31,44,x,-5,x
Cc1onc(-c2ccccc2)c1C(=O)NC(=S)NNC(=O)c1ccncc1,1,19,20,-1,0,-7,x
O=C(NCCC(=O)N1CCc2ccccc21)c1ccco1,-4,1,-31,4,0,68*,-2%
CC(C)NC(=O)N1[C@@H](CO)[C@@H]2c3ccccc3N(C(=O)Nc3ccc(Cl)cc3)C[C@@H]21,x,x,-2,x,0,x,x
CC(OC(=O)c1cnc(Cl)c(Cl)c1)C(=O)NCc1ccccc1 (configuration not stated),1,0,-4,-1,0,0,x
O=C(CSc1nncs1)Nc1cc(S(=O)(=O)N2CCOCC2)ccc1N1CCCC1,6,-8,-5,-6,0,-6,x
COc1ccc(NC(=O)/C=C/c2ccccc2[N+](=O)[O-])c(OC)c1,-58,-7,-3,58,0,4,x
CCc1c(C)nc(Nc2nc(C)c3cc(OC)ccc3n2)[nH]c1=O,-26,4,20,26,x,-3,x
CCc1ccc(N2C(=O)C3C(C2=O)N2CCCN2C3c2ccccc2)cc1 (configuration not stated),2,-6,7,-2,0,64*,0%
Cc1cc(C)n(CCC(=O)N2CCN(S(=O)(=O)c3ccccc3)CC2)n1,21,-2,-13,-21,0,54*,0%
Cc1cc(C)n(CC(O)COc2c(C)cccc2C)n1 (configuration not stated),19,9,x,-19,0,55*,4%
CCn1c(C)cc(O)c(C(=O)Nc2cccc(Cl)c2)c1=O,x,8,-7,5,0,0,x
CC(=O)Nc1ccc(Sc2ccccc2C(=O)O)cn1,30,1,0,-30,0,73*,-4%
N#Cc1cc(-c2ccccc2)cnc1Sc1ccc(Cl)cc1,-38,2,-12,38,x,112*,7%
C[n+]1ccc(/C=C/c2ccccc2O)c2ccccc21,-59,16,3,59,0,50*,-6%
Cc1ncc(CO)c2c1Oc1nc(-c3ccccc3)nc(SCC(=O)N3CCOCC3)c1C2,29,0,4,-29,0,79*,-10%
Cc1cccc(C)c1NC(=O)Cn1nnc(C(=O)Nc2ccc(F)cc2F)c1N,22,2,2,-22,0,11,x
SMILES,SR-BI DiI-HDL act,sPLA2-III inh,ARNT-TACC3 inh,SR-BI HDL uptake,Xi reactivation,NSD2 HMT inh,Alpha artifact
O=C(COC(=O)c1cc(S(=O)(=O)N2CCOCC2)ccc1F)c1ccc[nH]1,-25,16,2,25,0,69*,-4%
O=C(CCCN1C(=O)/C(=C/c2ccco2)SC1=S)Nc1cccc(C(=O)O)c1,x,-23,5,x,0,125*,-12%
Cc1ccc(C(=O)NCCCn2ccnc2)cc1C,x,-4,x,x,0,-2,x
CSc1ccccc1NC(=O)CN(C)C(=O)COc1ncnc2ccccc12,6,5,-5,-6,0,56*,1%
COc1cc(CC(=O)NCC2COc3ccccc3O2)cc(OC)c1OC (configuration not stated),-1,3,-20,1,0,54*,-3%
CCN(CC)CCNC(=O)/C(=C\c1cccn1C)NC(=O)c1cccs1,24,2,-3,-24,0,55*,-4%
O=C(NCc1cccnc1)c1ccc2c(c1)OCO2,7,3,2,-7,x,66*,-3%
CCC(=O)Nc1ccc2c(c1)C(=O)N(C)[C@@H]1CC[C@H](CC(=O)NCCN3CCCCC3)O[C@H]1CO2,x,x,3,x,0,x,x
COc1cc(NC(=O)c2cccnc2)ccc1NC(=O)c1ccccc1Cl,x,14,-6,x,0,x,x
COc1ccc(-n2c(SCC(=O)Nc3ccc(Oc4ccccc4)cc3)nnc2-c2ccccc2)cc1,x,-2,x,x,x,0,x
Cc1ccccc1C1=C/C(=C(\SS/C(C(=O)c2ccc(OCC(=O)O)c(Cl)c2Cl)=C2\C=C(c3ccccc3C)SS2)C(=O)c2ccc(OCC(=O)O)c(Cl)c2Cl)SS1,-29,-11,21,29,0,53*,5.2µM*
CCN(CC(=O)NCCCn1ccnc1)S(=O)(=O)c1ccc(C)cc1,18,0,-31,-18,0,-5,x
COc1ccc(CCNC(=O)Nc2ccc3c(c2)c(=O)n(C)n3CC=C(C)C)cc1OC,x,-9,x,x,0,52*,-3%

# Screens from PubChem.
